ChEMBL document CHEMBL5058577, “EUbOPEN Chemogenomics Library 2 (Multiplex)” (2022)

Test system: U2OS
Experiment: Multiplex assay against U2OS
Assay type: toxicity, cell-based
Conditions: human
Procedure, shortened: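 Imaging took place on a CQ1 microscope at 37°C and 5% CO2 once compound had been added to live cells stained at seeding with Hoechst33342, BioTracker Green Microtubule Cytoskeleton Dye, MitoTracker Red and Annexin V Alexa Fluor 680. CellPathfinder machine-learning gating classed cells as Hoechst high-intensity objects or normal cells, classed normal cells as having healthy, pyknosed or fragmented nuclei, and classed pyknosed cells as mitotic or apoptotic. Tubulin, mitochondrial-mass and membrane-permeability phenotypes are per cents of the healthy-nucleus cells.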

[1] = 12 h, 1 µM, compound concentration 1 uM, replicate 1
[2] = 12 h, 1 µM, compound concentration 1 uM, replicate 2
[3] = 12 h, 10 µM, compound concentration 10 uM, replicate 1
[4] = 12 h, 10 µM, compound concentration 10 uM, replicate 2
[5] = 24 h, 1 µM, compound concentration 1 uM, replicate 1
[6] = 24 h, 1 µM, compound concentration 1 uM, replicate 2
[7] = 24 h, 10 µM, compound concentration 10 uM, replicate 1
[8] = 24 h, 10 µM, compound concentration 10 uM, replicate 2
[9] = 48 h, 1 µM, compound concentration 1 uM, replicate 1
[10] = 48 h, 1 µM, compound concentration 1 uM, replicate 2
[11] = 48 h, 10 µM, compound concentration 10 uM, replicate 1
[12] = 48 h, 10 µM, compound concentration 10 uM, replicate 2

For `S=C(NCCCc1c[nH]cn1)NCCCN(Cc1ccc(Cl)c(Cl)c1)c1ccc(Br)cn1`, which “Population Apoptotic (%)” value [1] is on record?
The value was 75%.

What about the “Population Fragmented Nuclei (%)” value [1] of the same molecule?
Its value is 27%.

What about the “Population Healthy Nuclei (%)” value [1] of the same molecule?
Its value is 63%.

What about the “Population Hoechst High Intensity Objects (%)” value [1] of the same molecule?
The value was 2%.

And the “Population Membrane Permeable-Phenotype (%)” value [1]?
Its value is 13%.

And the “Population Mitochondria Different-Phenotype (%)” value [1]?
The value was 2%.

What about the “Population Mitotic Cells (%)” value [1] of the same molecule?
Its value is 25%.

And the “Population Normal (%)” value [1]?
Its value is 97%.

And the “Population Pyknosed Nuclei (%)” value [1]?
Its value is 9%.

What about the “Population Tubulin-Different-Phenotype (%)” value [1] of the same molecule?
The value was 6%.

And the “Total Cell Count” value [1]?
Its value is 228.

And the “Population Apoptotic (%)” value [2]?
The value was 80%.

What about the “Population Fragmented Nuclei (%)” value [2] of the same molecule?
The value was 20%.

And the “Population Healthy Nuclei (%)” value [2]?
Its value is 68%.

And the “Population Hoechst High Intensity Objects (%)” value [2]?
The value was 3%.

What about the “Population Membrane Permeable-Phenotype (%)” value [2] of the same molecule?
The value was 6%.

What about the “Population Mitochondria Different-Phenotype (%)” value [2] of the same molecule?
Its value is 9%.

What about the “Population Mitotic Cells (%)” value [2] of the same molecule?
Its value is 20%.

And the “Population Normal (%)” value [2]?
The value was 96%.

What about the “Population Pyknosed Nuclei (%)” value [2] of the same molecule?
Its value is 11%.

What about the “Population Tubulin-Different-Phenotype (%)” value [2] of the same molecule?
The value was 1%.

What about the “Total Cell Count” value [2] of the same molecule?
The value was 93.

And the “Population Apoptotic (%)” value [3]?
Its value is 66%.

And the “Population Fragmented Nuclei (%)” value [3]?
Its value is 27%.

And the “Population Healthy Nuclei (%)” value [3]?
Its value is 46%.

What about the “Population Hoechst High Intensity Objects (%)” value [3] of the same molecule?
Its value is 6%.

What about the “Population Membrane Permeable-Phenotype (%)” value [3] of the same molecule?
The value was 86%.

And the “Population Mitochondria Different-Phenotype (%)” value [3]?
The value was 26%.

What about the “Population Mitotic Cells (%)” value [3] of the same molecule?
Its value is 33%.

And the “Population Normal (%)” value [3]?
Its value is 93%.

And the “Population Pyknosed Nuclei (%)” value [3]?
The value was 26%.

What about the “Population Tubulin-Different-Phenotype (%)” value [3] of the same molecule?
The value was 83%.

And the “Total Cell Count” value [3]?
Its value is 220.

What about the “Population Apoptotic (%)” value [4] of the same molecule?
Its value is 58%.

What about the “Population Fragmented Nuclei (%)” value [4] of the same molecule?
Its value is 24%.

What about the “Population Hoechst High Intensity Objects (%)” value [4] of the same molecule?
Its value is 0%.

What about the “Population Membrane Permeable-Phenotype (%)” value [4] of the same molecule?
The value was 84%.

What about the “Population Mitochondria Different-Phenotype (%)” value [4] of the same molecule?
The value was 60%.

And the “Population Mitotic Cells (%)” value [4]?
Its value is 41%.

What about the “Population Normal (%)” value [4] of the same molecule?
Its value is 100%.

And the “Population Pyknosed Nuclei (%)” value [4]?
The value was 29%.

And the “Population Tubulin-Different-Phenotype (%)” value [4]?
Its value is 89%.

And the “Total Cell Count” value [4]?
The value was 82.

And the “Population Apoptotic (%)” value [5]?
Its value is 81%.

And the “Population Fragmented Nuclei (%)” value [5]?
The value was 22%.

And the “Population Healthy Nuclei (%)” value [5]?
The value was 69%.

And the “Population Hoechst High Intensity Objects (%)” value [5]?
The value was 3%.

And the “Population Membrane Permeable-Phenotype (%)” value [5]?
The value was 11%.

What about the “Population Mitochondria Different-Phenotype (%)” value [5] of the same molecule?
The value was 3%.

And the “Population Mitotic Cells (%)” value [5]?
Its value is 18%.

And the “Population Normal (%)” value [5]?
Its value is 96%.

And the “Population Pyknosed Nuclei (%)” value [5]?
Its value is 8%.

What about the “Population Tubulin-Different-Phenotype (%)” value [5] of the same molecule?
The value was 9%.

And the “Total Cell Count” value [5]?
Its value is 285.

And the “Population Apoptotic (%)” value [6]?
Its value is 100%.

What about the “Population Fragmented Nuclei (%)” value [6] of the same molecule?
Its value is 30%.

And the “Population Healthy Nuclei (%)” value [6]?
The value was 65%.

What about the “Population Hoechst High Intensity Objects (%)” value [6] of the same molecule?
Its value is 1%.

What about the “Population Membrane Permeable-Phenotype (%)” value [6] of the same molecule?
The value was 7%.

And the “Population Mitochondria Different-Phenotype (%)” value [6]?
Its value is 5%.

What about the “Population Mitotic Cells (%)” value [6] of the same molecule?
Its value is 0%.

What about the “Population Normal (%)” value [6] of the same molecule?
Its value is 98%.

And the “Population Pyknosed Nuclei (%)” value [6]?
The value was 4%.

What about the “Population Tubulin-Different-Phenotype (%)” value [6] of the same molecule?
Its value is 3%.

And the “Total Cell Count” value [6]?
The value was 125.

What about the “Population Apoptotic (%)” value [7] of the same molecule?
Its value is 62%.

And the “Population Fragmented Nuclei (%)” value [7]?
The value was 33%.

And the “Population Healthy Nuclei (%)” value [7]?
Its value is 38%.

And the “Population Hoechst High Intensity Objects (%)” value [7]?
Its value is 5%.

And the “Population Membrane Permeable-Phenotype (%)” value [7]?
Its value is 59%.

What about the “Population Mitochondria Different-Phenotype (%)” value [7] of the same molecule?
The value was 17%.

What about the “Population Mitotic Cells (%)” value [7] of the same molecule?
Its value is 37%.

What about the “Population Normal (%)” value [7] of the same molecule?
The value was 94%.

And the “Population Pyknosed Nuclei (%)” value [7]?
Its value is 28%.

And the “Population Tubulin-Different-Phenotype (%)” value [7]?
The value was 54%.

What about the “Total Cell Count” value [7] of the same molecule?
Its value is 227.

And the “Population Apoptotic (%)” value [8]?
The value was 60%.

What about the “Population Fragmented Nuclei (%)” value [8] of the same molecule?
Its value is 29%.

What about the “Population Healthy Nuclei (%)” value [8] of the same molecule?
Its value is 40%.

What about the “Population Hoechst High Intensity Objects (%)” value [8] of the same molecule?
The value was 2%.

What about the “Population Membrane Permeable-Phenotype (%)” value [8] of the same molecule?
The value was 77%.

What about the “Population Mitochondria Different-Phenotype (%)” value [8] of the same molecule?
The value was 32%.

What about the “Population Mitotic Cells (%)” value [8] of the same molecule?
Its value is 39%.

And the “Population Normal (%)” value [8]?
Its value is 97%.

And the “Population Pyknosed Nuclei (%)” value [8]?
The value was 29%.

And the “Population Tubulin-Different-Phenotype (%)” value [8]?
The value was 64%.

And the “Total Cell Count” value [8]?
The value was 79.

And the “Population Apoptotic (%)” value [9]?
The value was 83%.

And the “Population Fragmented Nuclei (%)” value [9]?
The value was 17%.

What about the “Population Healthy Nuclei (%)” value [9] of the same molecule?
Its value is 74%.

What about the “Population Hoechst High Intensity Objects (%)” value [9] of the same molecule?
Its value is 1%.

And the “Population Membrane Permeable-Phenotype (%)” value [9]?
The value was 5%.

And the “Population Mitochondria Different-Phenotype (%)” value [9]?
Its value is 3%.

What about the “Population Mitotic Cells (%)” value [9] of the same molecule?
The value was 16%.

What about the “Population Normal (%)” value [9] of the same molecule?
Its value is 98%.

What about the “Population Pyknosed Nuclei (%)” value [9] of the same molecule?
Its value is 7%.

What about the “Population Tubulin-Different-Phenotype (%)” value [9] of the same molecule?
Its value is 2%.

And the “Total Cell Count” value [9]?
Its value is 409.

What about the “Population Apoptotic (%)” value [10] of the same molecule?
Its value is 87%.

What about the “Population Fragmented Nuclei (%)” value [10] of the same molecule?
The value was 28%.

What about the “Population Healthy Nuclei (%)” value [10] of the same molecule?
Its value is 60%.

And the “Population Hoechst High Intensity Objects (%)” value [10]?
The value was 0%.

What about the “Population Mitotic Cells (%)” value [10] of the same molecule?
Its value is 12%.

What about the “Population Normal (%)” value [10] of the same molecule?
The value was 99%.

What about the “Population Pyknosed Nuclei (%)” value [10] of the same molecule?
Its value is 11%.

What about the “Population Tubulin-Different-Phenotype (%)” value [10] of the same molecule?
Its value is 3%.

What about the “Total Cell Count” value [10] of the same molecule?
The value was 211.

What about the “Population Apoptotic (%)” value [11] of the same molecule?
The value was 70%.

And the “Population Fragmented Nuclei (%)” value [11]?
Its value is 43%.

And the “Population Healthy Nuclei (%)” value [11]?
The value was 8%.

What about the “Population Hoechst High Intensity Objects (%)” value [11] of the same molecule?
Its value is 21%.

What about the “Population Membrane Permeable-Phenotype (%)” value [11] of the same molecule?
Its value is 46%.

What about the “Population Mitochondria Different-Phenotype (%)” value [11] of the same molecule?
Its value is 20%.

And the “Population Mitotic Cells (%)” value [11]?
The value was 29%.

What about the “Population Normal (%)” value [11] of the same molecule?
The value was 78%.

What about the “Population Pyknosed Nuclei (%)” value [11] of the same molecule?
The value was 47%.

What about the “Population Tubulin-Different-Phenotype (%)” value [11] of the same molecule?
The value was 26%.

And the “Total Cell Count” value [11]?
The value was 230.

And the “Population Apoptotic (%)” value [12]?
Its value is 73%.

And the “Population Fragmented Nuclei (%)” value [12]?
The value was 50%.

What about the “Population Healthy Nuclei (%)” value [12] of the same molecule?
Its value is 15%.

What about the “Population Hoechst High Intensity Objects (%)” value [12] of the same molecule?
Its value is 15%.

And the “Population Membrane Permeable-Phenotype (%)” value [12]?
The value was 57%.

And the “Population Mitochondria Different-Phenotype (%)” value [12]?
Its value is 42%.

What about the “Population Mitotic Cells (%)” value [12] of the same molecule?
Its value is 26%.

And the “Population Normal (%)” value [12]?
The value was 84%.

What about the “Population Pyknosed Nuclei (%)” value [12] of the same molecule?
The value was 33%.

What about the “Population Tubulin-Different-Phenotype (%)” value [12] of the same molecule?
The value was 57%.

What about the “Total Cell Count” value [12] of the same molecule?
Its value is 105.
